From ChEMBL document CHEMBL1126019, “Synthesis, stability, and biological evaluation of water-soluble prodrugs of a new echinocandin lipopeptide. Discovery of a potential clinical agent for the treatment of systemic candidiasis and Pneumocystis carinii pneumonia (PCP)” (J Med Chem, 1992)

Columns and labels:
Fungi [1] = assay: Minimum fungicidal concentration against Candida albicans MY 1028; assay type: functional, organism-based
Method in brief: (§1)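 Clinical isolates in yeast nitrogen base with 1% dextrose, inoculated with about 5×10^3 CFU per well. Drug was tested by 2-fold serial dilution from 128 to 0.06 µg/mL, with growth for 24 h at 35 °C. 1.5-µL aliquots were then spotted onto Sabouraud dextrose agar and incubated at 35 °C for 24 h. MFC was the lowest concentration giving fewer than five colonies per spot. Duplicate determinations.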

Fungi [2] = assay: Minimum fungicidal concentration against Candida tropicalis MY 1012; assay type: functional, organism-based; method in brief: as §1
Fungi [3] = assay: Minimum fungicidal concentration against Candida pseudotropicalis MY 1100; assay type: functional, organism-based
Method in brief: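 Clinical isolates were inoculated at about 5×10^3 CFU into yeast nitrogen base with 1% dextrose, with drug in 2-fold dilutions from 128 to 0.06 µg/mL, and grown 24 h at 35 °C. Then 1.5 µL aliquots were spotted on Sabouraud dextrose agar and held 24 h at 35 °C. MFC is the lowest concentration giving fewer than five colonies per spot, from duplicate determinations.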

Homo sapiens = organism: Homo sapiens; assay: Hemolytic potential was determined as the minimum lytic concentration against human red blood cells; assay type: functional, cell-based
Method in brief: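 Compounds were serially diluted in water containing 10% DMSO and added to whole human blood, then incubated 2 h at 37 °C. Red cell lysis was scored visually, and the lowest lytic concentration was recorded.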

[4] = Inhibitory activity against glucan synthesis; assay type: functional
Fungi [5] = assay: Minimum fungicidal concentration against Candida albicans MY 1055; assay type: functional, organism-based; method in brief: as §1
Mus musculus = organism: Mus musculus; assay: Minimum effect dose required to reduce the number of colony forming units in per gram kidney of mice after being challenged, by tail vein injection, with 5 X l0e4 cells of Candida albicans (MY 1055); assay type: functional
Method in brief: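 DBA/2 mice (5 per dose level) were infected intravenously and dosed ip with vehicle sham or 1.5, 3.0 or 6.0 mg/kg twice daily for 4 days. On day 7 post-infection, kidneys were cultured on SDA (35 °C, 24 h) and CFU/g counted. MED99 is the dose giving ≥99% CFU/g reduction versus vehicle sham.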

Rattus norvegicus = organism: Rattus norvegicus; assay: Minimum effect dose required to reduce the number of alveolor cyst load in rat Pneumocystis carinii pneumonia assay; assay type: functional
Method in brief: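 Immunosuppressed Sprague-Dawley rats with confirmed infection (5 per dose level) were dosed subcutaneously, 0.15 and 0.60 mg/kg twice daily for 4 days. On day 5, lungs were homogenized and cysts counted microscopically in a known amount of homogenate. MED90 is the dose giving ≥90% cyst reduction versus vehicle sham controls.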

Fungi [6] = assay: Minimum fungicidal concentration against Candida parapsilosis MY 1010; assay type: functional, organism-based; method in brief: as §1

SMILES | Concentration (Fungi [1]) | Concentration (Fungi [2]) | Concentration (Fungi [3]) | Concentration (Homo sapiens) | IC50 [4] | Concentration (Fungi [5]) | MED99 (Mus musculus) | MED90 (Rattus norvegicus) | Concentration (Fungi [6])
CCC(C)CC(C)CCCCCCCCC(=O)N[C@H]1C[C@@H](O)[C@@H](O)NC(=O)[C@@H]2[C@@H](O)CCN2C(=O)[C@H]([C@@H](O)CC(N)=O)NC(=O)[C@H]([C@H](O)[C@@H](O)c2ccc(OC(=O)NCC(=O)O)cc2)NC(=O)[C@@H]2C[C@@H](O)CN2C(=O)[C@H]([C@H](C)O)NC1=O (stereo not given in full) | 4 µg/mL | 8 µg/mL | 32 µg/mL | > 400 µg/mL | > 10000 nM | 4 µg/mL |  |  | 
CCC(C)CC(C)CCCCCCCCC(=O)N[C@H]1C[C@@H](O)[C@@H](O)NC(=O)[C@@H]2[C@@H](O)CCN2C(=O)[C@H]([C@@H](O)CC(N)=O)NC(=O)[C@H]([C@H](O)[C@@H](O)c2ccc(OC(=O)CCN)cc2)NC(=O)[C@@H]2C[C@@H](O)CN2C(=O)[C@H]([C@@H](C)O)NC1=O.Cl (stereo not given in full) |  |  |  |  |  |  | 6 mg/kg | 0.15 mg/kg | 
CCC(C)CC(C)CCCCCCCCC(=O)N[C@H]1C[C@@H](O)[C@@H](O)NC(=O)[C@@H]2[C@@H](O)CCN2C(=O)[C@H]([C@@H](O)CC(N)=O)NC(=O)[C@H]([C@H](O)[C@@H](O)c2ccc(OC(=O)OCCN(C)C)cc2)NC(=O)[C@@H]2C[C@@H](O)CN2C(=O)[C@H]([C@H](C)O)NC1=O (stereo not given in full) | 0.125 µg/mL | 0.125 µg/mL | 1 µg/mL | 50 µg/mL | 100 nM | 0.25 µg/mL |  |  | 2 µg/mL
CCC(C)CC(C)CCCCCCCCC(=O)N[C@H]1C[C@@H](O)[C@@H](O)NC(=O)[C@@H]2[C@@H](O)CCN2C(=O)[C@H]([C@@H](O)CC(N)=O)NC(=O)[C@H]([C@H](O)[C@@H](O)c2ccc(OC(=O)N(C)CC(=O)O)cc2)NC(=O)[C@@H]2C[C@@H](O)CN2C(=O)[C@H]([C@@H](C)O)NC1=O (stereo not given in full) |  |  |  |  |  |  | > 6 mg/kg | > 0.6 mg/kg | 
CCC(C)CC(C)CCCCCCCCC(=O)N[C@H]1C[C@@H](O)[C@@H](O)NC(=O)[C@@H]2[C@@H](O)CCN2C(=O)[C@H]([C@@H](O)CC(N)=O)NC(=O)[C@H]([C@H](O)[C@@H](O)c2ccc(OC(=O)NCCC(=O)O)cc2)NC(=O)[C@@H]2C[C@@H](O)CN2C(=O)[C@H]([C@@H](C)O)NC1=O (stereo not given in full) |  |  |  |  |  |  | > 6 mg/kg | > 0.6 mg/kg | 
CCC(C)CC(C)CCCCCCCCC(=O)N[C@H]1C[C@@H](O)[C@@H](O)NC(=O)[C@@H]2[C@@H](O)CCN2C(=O)[C@H]([C@@H](O)CC(N)=O)NC(=O)[C@H]([C@H](O)[C@@H](O)c2ccc(OC(=O)NCCN(C)C)cc2)NC(=O)[C@@H]2C[C@@H](O)CN2C(=O)[C@H]([C@H](C)O)NC1=O (stereo not given in full) | 1 µg/mL | 1 µg/mL | 64 µg/mL | 25 µg/mL | 1000 nM | 1 µg/mL |  |  | 
CCC(C)CC(C)CCCCCCCCC(=O)N[C@H]1C[C@@H](O)[C@@H](O)NC(=O)[C@@H]2[C@@H](O)CCN2C(=O)[C@H]([C@@H](O)CC(N)=O)NC(=O)[C@H]([C@H](O)[C@@H](O)c2ccc(OC(=O)CN)cc2)NC(=O)[C@@H]2C[C@@H](O)CN2C(=O)[C@H]([C@H](C)O)NC1=O (stereo not given in full) | 1 µg/mL | < 0.06 µg/mL | 2 µg/mL | 100 µg/mL | 50 nM | 0.5 µg/mL |  |  | 
CCC(C)CC(C)CCCCCCCCC(=O)N[C@H]1C[C@@H](O)[C@@H](O)NC(=O)[C@@H]2[C@@H](O)CCN2C(=O)[C@H]([C@@H](O)CC(N)=O)NC(=O)[C@H]([C@H](O)[C@@H](O)c2ccc(OC(=O)NCCN(C)C)cc2)NC(=O)[C@@H]2C[C@@H](O)CN2C(=O)[C@H]([C@@H](C)O)NC1=O.O=C(O)C(F)(F)F (stereo not given in full) |  |  |  |  |  |  | 6 mg/kg | 0.6 mg/kg | 
CCC(C)CC(C)CCCCCCCCC(=O)N[C@H]1C[C@@H](O)[C@@H](O)NC(=O)[C@@H]2[C@@H](O)CCN2C(=O)[C@H]([C@@H](O)CC(N)=O)NC(=O)[C@H]([C@H](O)[C@@H](O)c2ccc(OC(=O)OCCN(C)C)cc2)NC(=O)[C@@H]2C[C@@H](O)CN2C(=O)[C@H]([C@@H](C)O)NC1=O.O=C(O)C(F)(F)F (stereo not given in full) |  |  |  |  |  |  | 6 mg/kg | 0.6 mg/kg | 
